“And” between values parts separate entries of the source, which are not always exact repeats. Equal entries are not always repeated. The source made the active and inactive calls.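 The calls were made as follows: active = compounds whose fitted dose for half their peak growth loss is at most twice the top usable dose; inconclusive = flat curve with moderate growth loss, or a poor fit; inactive = the rest.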

The AC50 is the midpoint of the concentration-response curve, whichever way the signal moves.

In one experiment the test system is Candida glabrata growth in glucose medium, OD600, 48 h. Briefly: antifungal activity against fermenting C. glabrata – glucose medium, OD600, powder samples, set 3, dose response (AID 623967).
Conditions: not given
The essentials: (§1)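 System – Candida glabrata yeast cells, whole-organism growth assay · Technique – optical density at 600 nm · Incubation – 48 h growth exposure at 30 °C, static, humidified · Compound dosing – pin-transferred compounds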
For the compound `CC1/C=C/C=C\C=C\C=C\C=C\C=C\C=C\C(O[C@H]2OC(C)C(O)C(N)C2O)CC2OC(O)(CC(O)CC(O)C(O)CCC(O)CC(O)CC(=O)OC(C)C(C)C1O)CC(O)C2C(=O)O` (stereo partly drawn), the AC50 is 1220 nM.

Test system in a further experiment: not listed separately
The description is as above. The following applies: Candida glabrata growth in glucose medium, OD600, 48 h; at 3 µM (top of the series). The essentials: as §1
As to `CCOC(=O)N1C(=O)C2(CCCCC2)N(c2ccc(C)cc2)C1=S`, the activity change, negative = inhibition is -11.3% (inactive) and -13.1% (inactive).
For the compound `CCOC(=O)N1C(=O)C2(CCCCC2)N(c2ccccc2)C1=S`, the activity change, negative = inhibition is -11.4% (inactive).
Regarding `CCOC(=O)N1C(=O)C2(CCCCC2)N(c2cccc(C)c2)C1=S`, the activity change, negative = inhibition is -8.41% (inactive).
Same read-out and setting: the value for `C/C=C/[C@@H]1[C@H]2C[C@@H](C)CC[C@@H]2C(C)=C[C@H]1C(=O)c1c(O)c(-c2ccc(O)cc2)c[nH]c1=O` was -1.31% (inactive); that for `CCOC(=O)N1C(=O)C2(CCCCC2)N(c2ccc(Cl)cc2)C1=S` was -9.79% (inactive); that for `CCOC(=O)N1C(=O)C2(CCCCC2)N(c2ccc(C#N)cc2)C1=S` was -6.49% (inactive).
Still for that read-out and setting: then `CCOC(=O)N1C(=O)C2(CCCCC2)N(c2ccc(F)cc2)C1=S`, with -12.7% (inactive).

The values above are taken from PubChem BioAssay AID623967 (Broad Institute, 2012).
